Among the data in the array DNA melting data of Ke et al. (doi:10.1101/2024.01.08.574731) are Tm and folding enthalpy values, retold here.

Data set [1] in a line: melting temperature; fluorescence melt of hairpins on a sequencing array, two-state fit, raised by 9.35 °C to match UV melts. Particulars: sodium 0.088 M. The gist of the method:
(§1)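 With Cy3 and quencher oligos annealed, library hairpins on a sequenced MiSeq flow cell were imaged for Cy3 fluorescence in 50 mM Na-HEPES pH 8.0, 25 mM NaCl, in 2.5 °C steps up to 60 °C. Melting temperature and folding enthalpy were derived from bootstrapped two-state fits of signals normalised to pre-quench Cy3 and to control constructs. Four replicates were combined by inverse variance, with fitted temperatures raised by 9.35 °C to match UV melts.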

Data set [2] can be described thus: folding enthalpy; higher = less favourable; fluorescence melt of hairpins on a sequencing array, two-state fit. Conditions: sodium 0.088 M. The gist of the method:
as §1

Turning to GCTATGCGAAAGCTTGGC ((.(.((....)).).)), the Tm in data set [1] came to 42.1 °C. The folding enthalpy in data set [2] is -24.6 kcal/mol.

Turning to GCTATGGAAACATAGC ((((((....)))))), the Tm in data set [1] was 55.6 °C. The folding enthalpy in data set [2] was -35.4 kcal/mol.

GCTATGTCGAAAGACAGC (((..(((....)))))): the Tm in data set [1] came to 41.5 °C. Further, the folding enthalpy in data set [2] is -14 kcal/mol.

Turning to GCTATTCGAAAGAAGAGC (((.(((....))).))), the Tm in data set [1] came out at 51.1 °C. Moreover, the folding enthalpy in data set [2] is -39.9 kcal/mol.

With GCTCAACGAAAGTTAGC (((.(((....)))))), the Tm in data set [1] worked out at 41.1 °C. Besides, the folding enthalpy in data set [2] was -22.2 kcal/mol.

Regarding GCTCAAGCGAAAGCTAGC (((..(((....)))))), the Tm in data set [1] was 40.6 °C. In addition, the folding enthalpy in data set [2] was -14.1 kcal/mol.

On to GCTCAAGGAAACTTGAAC (.(((((....))))).), for which the Tm in data set [1] amounted to 31.8 °C. The folding enthalpy in data set [2] is -15 kcal/mol.

With GCTCACCGAAAGGTAGC (((.(((....)))))), the Tm in data set [1] is 50.2 °C. Moreover, in data set [2], the folding enthalpy was -22.4 kcal/mol.

For the sequence GCTCACGAAAGTGATAGC ((((((....)))..))), in data set [1], the Tm stood at 47.4 °C. Besides, in data set [2], the folding enthalpy was -17.4 kcal/mol.

Turning to GCTCACGAAAGTGCAGC ((((((....))).))), the Tm in data set [1] is 52 °C. Further, in data set [2], the folding enthalpy was -22.9 kcal/mol.

As for GCTCACGAAAGTGCTAGC ((((((....)))..))), the Tm in data set [1] stood at 35.8 °C. Moreover, the folding enthalpy in data set [2] is -15.6 kcal/mol.

For GCTCACGAAAGTGGTAGC ((((((....)))..))), in data set [1], the Tm turned out to be 44.7 °C. Also, the folding enthalpy in data set [2] was -19.7 kcal/mol.

Regarding GCTCACGGAAACGTGAAC (.(((((....))))).), in data set [1], the Tm came to 42.3 °C. Moreover, in data set [2], the folding enthalpy is -13 kcal/mol.

With GCTCACGGAAACGTGGGC ((.((((....)))).)), the Tm in data set [1] worked out at 59.6 °C. Moreover, the folding enthalpy in data set [2] is -47.8 kcal/mol.

As for GCTCAGCGAAAGCAGAGC ((((.((....)).)))), in data set [1], the Tm stood at 67.3 °C. Moreover, in data set [2], the folding enthalpy was -36.3 kcal/mol.

In the case of GCTCAGCGAAAGCAGCGC ((.(.((....)).).)), in data set [1], the Tm is 49.4 °C. For the same sequence, the folding enthalpy in data set [2] was -18 kcal/mol.

On to GCTCAGCGAAAGCATAGC (((..((....))..))), for which, in data set [1], the Tm worked out at 38.5 °C. Besides, in data set [2], the folding enthalpy is -16 kcal/mol.

With GCTCAGCGAAAGCGCAGC (((..((....))..))), the Tm in data set [1] turned out to be 45.7 °C. In addition, the folding enthalpy in data set [2] was -14.8 kcal/mol.

Regarding GCTCAGCGAAAGCGGCGC ((.(.((....)).).)), the Tm in data set [1] turned out to be 58.4 °C. The folding enthalpy in data set [2] was -19.5 kcal/mol.

For GCTCAGCGAAAGCGGTGC ((.(.((....)).).)), in data set [1], the Tm came out at 55.2 °C. Further, the folding enthalpy in data set [2] was -17.8 kcal/mol.

For the sequence GCTCATGGAAACATGGGC ((.((((....)))).)), in data set [1], the Tm turned out to be 53 °C. Moreover, the folding enthalpy in data set [2] was -34.2 kcal/mol.

On to GCTCCAGCGAAAGCTAGC (((..(((....)))))), for which the Tm in data set [1] amounted to 34 °C. Also, the folding enthalpy in data set [2] was -8.7 kcal/mol.

Consider GCTCCAGGAAACCAGAGC ((((..(....)..)))), for which the Tm in data set [1] was 34.4 °C. In data set [2], the folding enthalpy is -19.4 kcal/mol.

As for GCTCCCCGAAAGGGCAGC (((.(((....))).))), in data set [1], the Tm was found to be 48 °C. Besides, the folding enthalpy in data set [2] was -21 kcal/mol.

Turning to GCTCCCGAAAGGGATAGC ((((((....)))..))), the Tm in data set [1] came out at 48.4 °C. Moreover, in data set [2], the folding enthalpy is -17.5 kcal/mol.

In the case of GCTCCCGAAAGGGCTAGC ((((((....)))..))), in data set [1], the Tm stood at 38.6 °C. Further, the folding enthalpy in data set [2] is -12.8 kcal/mol.

GCTCCCGAAAGGGTAAGC ((((((....)))..))): the Tm in data set [1] was 46.2 °C. Also, the folding enthalpy in data set [2] was -20.7 kcal/mol.

For the sequence GCTCCGCGAAAGCAGGGC ((.(.((....)).).)), in data set [1], the Tm was found to be 50.1 °C. For the same sequence, in data set [2], the folding enthalpy was -16 kcal/mol.

As to GCTCCGCGAAAGCGAGGC ((..(((....)))..)), the Tm in data set [1] amounted to 55.6 °C. For the same sequence, the folding enthalpy in data set [2] is -14.4 kcal/mol.

On to GCTCCGCGAAAGCGTAGC (((.(((....))).))), for which the Tm in data set [1] is 51.8 °C. For the same sequence, the folding enthalpy in data set [2] was -32.6 kcal/mol.

On to GCTCCGCGAAAGCTGAGC ((((.((....)).)))), for which the Tm in data set [1] was found to be 61.1 °C. In addition, in data set [2], the folding enthalpy is -32.3 kcal/mol.

Consider GCTCCTGCGAAAGCAAGC (((..(((....)))))), for which the Tm in data set [1] was determined as 26.7 °C. In addition, the folding enthalpy in data set [2] was -9.07 kcal/mol.

For the sequence GCTCCTGGAAACAGGGGC ((.((((....)))).)), the Tm in data set [1] stood at 57.4 °C. Moreover, the folding enthalpy in data set [2] was -39.6 kcal/mol.

With GCTCGACGAAAGTCAAGC (((.(((....))).))), the Tm in data set [1] turned out to be 51.8 °C. In data set [2], the folding enthalpy is -27.7 kcal/mol.

Turning to GCTCGAGAAATCGAGC ((((((....)))))), in data set [1], the Tm was determined as 66.5 °C. Moreover, in data set [2], the folding enthalpy is -37.4 kcal/mol.

As for GCTCGAGGAAACTCGGGC ((.((((....)))).)), the Tm in data set [1] was found to be 59.9 °C. Also, in data set [2], the folding enthalpy is -38.9 kcal/mol.

GCTCGATCGAAAGATAGC (((..(((....)))))): the Tm in data set [1] turned out to be 28.1 °C. Besides, the folding enthalpy in data set [2] was -11.7 kcal/mol.
